# From PubChem BioAssay AID588754 (Broad Institute, 2011)
# Activity calls are given as the source filed them.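 Rule for the calls: active = fitted curve shows reduced dye-labelled HDL uptake, half-maximal concentration at most ten times top dose; inconclusive = flat curve with 30 to 70% inhibition, or unreliable fit; inactive = the rest.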
# Biological target: Scavenger receptor class B member 1 (Mus musculus) (UniProt Q61009)
# Test: inhibition of HDL lipid transfer via mSR-BI – ldlA[mSR-BI] CHO cells, powder samples, set 5, dose response (AID 588754)
# Details: DiI-HDL uptake fluorescence, 3 h
# Summary of the method: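 Detection: bottom-read DiI fluorescence after washing, ex 550/em 595 nm; Assay system: LDL receptor-deficient CHO ldlA cells overexpressing murine SR-BI; Medium: Ham's F12 with fatty acid-free BSA and HEPES; Schedule: 3 h exposure to compound plus DiI-HDL at 37 °C; Also added: DiI-labeled HDL at 10 µg/mL final.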
# Sequence of Scavenger receptor class B member 1 (Mus musculus) (Q61009 whole entry, looked up): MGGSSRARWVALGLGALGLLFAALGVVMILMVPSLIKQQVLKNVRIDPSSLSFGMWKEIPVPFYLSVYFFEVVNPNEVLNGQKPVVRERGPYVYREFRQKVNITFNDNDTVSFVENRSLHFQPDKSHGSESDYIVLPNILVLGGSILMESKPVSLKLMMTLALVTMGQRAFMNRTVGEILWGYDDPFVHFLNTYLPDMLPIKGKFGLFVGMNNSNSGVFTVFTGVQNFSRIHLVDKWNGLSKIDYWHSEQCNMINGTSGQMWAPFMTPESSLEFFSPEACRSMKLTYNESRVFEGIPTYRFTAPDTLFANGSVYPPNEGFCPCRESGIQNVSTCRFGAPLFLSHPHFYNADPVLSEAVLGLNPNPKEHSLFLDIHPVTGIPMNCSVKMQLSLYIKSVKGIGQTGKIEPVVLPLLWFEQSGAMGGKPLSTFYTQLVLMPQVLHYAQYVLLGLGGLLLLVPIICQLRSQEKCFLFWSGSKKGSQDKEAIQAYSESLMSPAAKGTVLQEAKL
row,SMILES,AC50
1,CCC(=O)N1CCc2cc(-c3csc(NCc4cc(OC)cc(OC)c4)n3)ccc21,372 nM
2,COc1ccc(-c2cc(CC(=O)N(C3CCCCC3)C(C)C(=O)NC3CCCC3)no2)cc1OC (stereo not drawn),29.4 nM
3,O=C(CN(C(=O)Cn1nnc(-c2ccc3c(c2)OCO3)n1)C1CCCCC1)NC1CCCC1,60.2 nM
4,CC(C(=O)NC1CCCC1)N(C(=O)Cn1nnc(-c2ccc3c(c2)OCO3)n1)C1CCCCC1 (stereo not drawn),49.9 nM
5,COc1ccc(-c2nnn(CC(=O)N(C3CCCCC3)C(C)C(=O)NC3CCCC3)n2)cc1OC (stereo not drawn),65.2 nM
6,CCC(=O)n1ccc2cc(-c3csc(NC(=O)c4cc(OC)cc(OC)c4)n3)ccc21,89.3 nM
7,COc1ccc(-c2nc(CC(=O)N(C3CCCCC3)C(C)C(=O)NC3CCCC3)co2)cc1OC (stereo not drawn),148 nM
8,COc1ccc(-c2nnn(CC(=O)N(CC(=O)N(C)C3CCCC3)C3CCCCC3)n2)cc1OC,1610 nM
9,C[C@H](C(=O)NC1CCCC1)N(C(=O)Cn1nnc(-c2ccc3c(c2)OCO3)n1)C1CCCCC1,18.9 nM
10,O=C(Nc1nc(-c2ccc3c(c2)CCN3)cs1)c1ccco1,21.1 nM
11,CCC(=O)N1CC(C)(C)c2cc(-c3csc(NC(=O)c4ccco4)n3)ccc21,20.3 nM
12,C[C@@H]1CN([C@H](C)CO)C(=O)c2cc(NC(=O)Cc3cn(C)c4ccccc34)ccc2O[C@H]1CN(C)S(=O)(=O)c1ccc(Cl)cc1,5.98 nM
13,Cc1ccc2oc(-c3cccc(NC(=O)c4cc(-n5cnnc5)ccc4Cl)c3)nc2c1,3620 nM
14,C[C@@H](C(=O)NC1CCCC1)N(C(=O)Cn1nnc(-c2ccc3c(c2)OCO3)n1)C1CCCCC1,2270 nM
15,COc1ccc(-c2nnn(CC(=O)N(CC(=O)NC3CCCC3)C3CCCCC3)n2)cc1OC,36.5 nM
16,CCCCCCC1CCC/C1=N\NC(N)=S (stereo not drawn),16.6 nM
17,COc1ccc(-c2nnn(CC(=O)N(CC(=O)N3CCCCC3)C3CCCCC3)n2)cc1OC,9200 nM

# More lines, now with the values ahead:
row,AC50,SMILES
1,19.5 nM,COc1cc(OC)cc(C(=O)Nc2nc(-c3ccc4c(c3)CCN4C(=O)CN(C)C)cs2)c1
2,266 nM,CCC(=O)N1CCc2cc(-c3csc(NC(=O)c4cccc(OC(F)(F)F)c4)n3)ccc21
3,26 nM,CC(=O)N1CCc2cc(-c3nc(NC(=O)c4cccc(OC(F)(F)F)c4)sc3C)ccc21
4,10.3 nM,CCC(=O)N1CC(C)(C)c2cc(-c3csc(NC(=O)c4cc(OC)cc(OC)c4)n3)ccc21
5,25.8 nM,CCC(=O)N1CCc2cc(-c3csc(NC(=O)c4ccc(F)c(OC)c4)n3)ccc21
6,2.81 nM,COCC(=O)N1CCc2cc(-c3csc(NC(=O)c4cc(OC)cc(OC)c4)n3)ccc21
7,110 nM,CCC(=O)Nc1ccc(-c2csc(NC(=O)c3cccc(OC)c3)n2)cc1
8,207 nM,COc1cc(OC)cc(C(=O)Nc2nc(-c3ccc4c(c3)CCN4C(C)=O)cs2)c1
9,35 nM,CCC(=O)N1CCc2cc(-c3csc(NC(=O)c4cccc(OC)c4)n3)ccc21
10,256 nM,CCC(=O)N1CCc2cc(-c3csc(NC(=O)c4cc5ccccc5o4)n3)ccc21
11,2.76 nM,CCC(=O)N1CCc2cc(-c3csc(NC(=O)c4cc(OC)c(OC)c(OC)c4)n3)ccc21
12,2.28 nM,CCNC(=O)N1CCc2cc(-c3csc(NC(=O)c4cc(OC)cc(OC)c4)n3)ccc21
13,42.6 nM,CCC(=O)N1CCc2cc(-c3csc(NC(=O)c4cc(OC)cc(OC)c4)n3)ccc21
14,39 nM,COC(=O)N1CCc2cc(-c3csc(NC(=O)c4cc(OC)cc(OC)c4)n3)ccc21
15,0.909 nM,COc1cc(OC)cc(C(=O)Nc2nc(-c3ccc4c(c3)CCN4C(=O)OC(C)(C)C)cs2)c1

# Same assay, conditions: DiI-HDL uptake fluorescence, 3 h, at 35 µM (top of the series)
row,"activity change, negative = inhibition",SMILES
1,inactive,COc1c(NC(=O)C(=O)c2ccc(OCCN3CCOCC3)c3ccccc23)cc(C(C)(C)C)cc1NS(C)(=O)=O
